# Measurements published in ChEMBL document CHEMBL1671657, “MurF inhibitors with antibacterial activity: effect on muropeptide levels” (Antimicrob Agents Chemother, 2009).
# Calls of active or inactive are those of the source. No cut-off for these calls is given here.
# Experiments:
# Escherichia coli [1] = experiment: Antimicrobial activity against LPS-deffective Escherichia coli OC2530 by broth microdilution method; format: functional
# Method in brief: (§1)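 MICs by CLSI broth microdilution. Where polymyxin B nonapeptide was included, it was present at 2 μg/ml alongside the test compound.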
# Escherichia coli [2] = experiment: Antimicrobial activity against Escherichia coli OC2605 by broth microdilution method; format: functional
# Method in brief: (§2)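 CLSI broth microdilution MIC; strains from the sponsor's in-house collection.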
# Escherichia coli [3] = experiment: Antimicrobial activity against Escherichia coli OC9040 by broth microdilution method; format: functional; method in brief: as §1
# Escherichia coli [4] = experiment: Antimicrobial activity against Escherichia coli ATCC 25922 by broth microdilution method; format: functional; method in brief: as §1
# Enterococcus faecalis = experiment: Antimicrobial activity against Enterococcus faecalis ATCC 29212 by broth microdilution method; format: functional; method in brief: as §1
# Enterococcus faecium = experiment: Antimicrobial activity against Enterococcus faecium OC3312 by broth microdilution method; format: functional; method in brief: as §1
# Staphylococcus aureus [5] = experiment: Antimicrobial activity against Staphylococcus aureus ATCC 29213 by broth microdilution method; format: functional; method in brief: as §1
# Staphylococcus aureus [6] = experiment: Antimicrobial activity against methicillin-resistant Staphylococcus aureus OC3726 by broth microdilution method; format: functional; method in brief: as §2
# Staphylococcus aureus [7] = experiment: Antimicrobial activity against methicillin-resistant Staphylococcus aureus OC2878 by broth microdilution method; format: functional; method in brief: as §2
# Staphylococcus aureus [8] = experiment: Antimicrobial activity against Staphylococcus aureus OC4172 by broth microdilution method; format: functional; method in brief: as §1
# Escherichia coli [9] = experiment: Antimicrobial activity against LPS-deffective Escherichia coli OC2530 assessed as cell aggregation at 0.5 times MIC by light microscopy relative to untreated control; format: functional, organism-based
# Method in brief: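 Cells were fixed on a glass slide under a coverslip and viewed by light microscopy at ×100/×1.25 oil immersion. Representative images were taken.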
# Staphylococcus aureus [10] = experiment: Bacteriostatic activity against Staphylococcus aureus ATCC 29213 at 2 times MIC; format: functional, organism-based
# Escherichia coli [11] = experiment: Antimicrobial activity against LPS-deffective Escherichia coli OC2530 harboring pMurF plasmid by broth microdilution method in presence of chloramphenicol; format: functional
# Method in brief: (§3)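 CLSI broth microdilution MIC for OC2530 carrying plasmid (empty pASK or pMurF). Medium contained chloramphenicol 3 μg/ml to keep the plasmid and AHT 100 ng/ml to induce MurF expression.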
# Escherichia coli [12] = experiment: Antimicrobial activity against LPS-deffective Escherichia coli OC2530 harboring pASK plasmid by broth microdilution method in presence of chloramphenicol; format: functional; method in brief: as §3
# Escherichia coli [13] = experiment: Inhibition of LPS-deficient Escherichia coli OC2530 MurF assessed as UDP-MurNAc-tripeptide substrate level at 2 times MIC by HPLC (reference value: 1 mAU)
# Staphylococcus aureus [14] = experiment: Inhibition of Staphylococcus aureus ATCC 29213 MurF assessed as UDP-MurNAc-tripeptide substrate level at 2 times MIC by HPLC (reference value: 1 mAU)
# Method in brief: (§4)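 After 30 min, muropeptides were extracted and quantified by HPLC peak area, normalized to the control. The HPLC detection limit was 12 mAU. Results are representative of two independent experiments.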
# Escherichia coli [15] = experiment: Inhibition of LPS-deficient Escherichia coli OC2530 MurF assessed as UDP-MurNAc-pentapeptide product level at 2 times MIC by HPLC (reference value: 1 mAU)
# Staphylococcus aureus [16] = experiment: Inhibition of Staphylococcus aureus ATCC 29213 MurF assessed as UDP-MurNAc-pentapeptide product level at 2 times MIC by HPLC (reference value: 1 mAU); method in brief: as §4
# Escherichia coli [17] = experiment: Inhibition of LPS-deficient Escherichia coli OC2530 MurF harboring pASK plasmid assessed as UDP-MurNAc-tripeptide substrate level at 2 times MIC by HPLC (reference value: 63 +/- 4 mAU)
# Method in brief: (§5)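 Compound added at 2× MIC from 500× stock (DMSO control). After 30 min, muropeptides extracted and quantified by HPLC peak area (mAU); representative of two independent experiments.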
# Escherichia coli [18] = experiment: Inhibition of LPS-deficient Escherichia coli OC2530 MurF harboring pMurF plasmid assessed as UDP-MurNAc-tripeptide substrate level at 2 times MIC by HPLC (reference value: 220 +/- 65 mAU); method in brief: as §5
# Escherichia coli [19] = experiment: Inhibition of LPS-deficient Escherichia coli OC2530 MurF harboring pASK plasmid assessed as UDP-MurNAc-pentapeptide product level at 2 times MIC by HPLC (Rvb =880 +/- 17 mAU); method in brief: as §5
# Escherichia coli [20] = experiment: Inhibition of LPS-deficient Escherichia coli OC2530 MurF harboring pMurF plasmid assessed as UDP-MurNAc-pentapeptide product level at 2 times MIC by HPLC (reference value: 2674 +/- 696 mAU); method in brief: as §5
# Escherichia coli [21] = experiment: Bactericidal activity against LPS-deffective Escherichia coli OC2530 at 2 times MIC by CFU quantitation
# [22] = Inhibition of Escherichia coli MurF
# Staphylococcus aureus [23] = experiment: Antimicrobial activity against Staphylococcus aureus ATCC 29213 assessed as growth inhibition; format: functional, organism-based
# Staphylococcus aureus [24] = experiment: Antimicrobial activity against Staphylococcus aureus ATCC 29213 assessed as cell lysis; format: functional, organism-based
# Staphylococcus aureus [25] = experiment: Inhibition of Staphylococcus aureus ATCC 29213 MurF assessed as UDP-MurNAc-tripeptide substrate level at MIC by HPLC (reference value: 1 mAU); method in brief: as §4
# Staphylococcus aureus [26] = experiment: Inhibition of Staphylococcus aureus ATCC 29213 MurF assessed as UDP-MurNAc-tripeptide substrate level at 4 times MIC by HPLC (reference value: 1 mAU); method in brief: as §4
# Staphylococcus aureus [27] = experiment: Inhibition of Staphylococcus aureus ATCC 29213 MurF assessed as UDP-MurNAc-pentapeptide product level at MIC by HPLC ([…])
# Staphylococcus aureus [28] = experiment: Inhibition of Staphylococcus aureus ATCC 29213 MurF assessed as UDP-MurNAc-pentapeptide product level at 4 times MIC by HPLC (reference value: 1 mAU); method in brief: as §4
smiles,measurement,setting,value
N[C@@H]1CONC1=O [CYCLOSERINE],MIC,Escherichia coli [1],64 µg/mL
same,MIC,Escherichia coli [2],16 µg/mL
same,MIC,Escherichia coli [3],32 µg/mL
same,MIC,Escherichia coli [4],32 µg/mL
same,MIC,Enterococcus faecalis,128 µg/mL
same,MIC,Enterococcus faecium,64 µg/mL
same,MIC,Staphylococcus aureus [5],32 µg/mL
same,MIC,Staphylococcus aureus [6],32 µg/mL
same,MIC,Staphylococcus aureus [7],64 µg/mL
same,MIC,Staphylococcus aureus [8],32 µg/mL
same,Activity,Escherichia coli [9],Active
same,Activity,Staphylococcus aureus [10],Active
same,MIC,Escherichia coli [11],64 µg/mL
same,MIC,Escherichia coli [12],64 µg/mL
same,Activity (fold of control),Escherichia coli [13],30
same,Activity (fold of control),Staphylococcus aureus [14],> 100
same,Activity (fold of control),Escherichia coli [15],0.12
same,Activity (fold of control),Staphylococcus aureus [16],0.33
same,Activity,Escherichia coli [17],2260 mAU
same,Activity,Escherichia coli [18],5090 mAU
same,Activity,Escherichia coli [19],146 mAU
same,Activity,Escherichia coli [20],181 mAU
same,Activity,Escherichia coli [21],Active
COc1ccc2nc(OC)c([C@@H](c3ccccc3)[C@](O)(CCc3ccccc3)CCN(C)C)cc2c1,IC50,[22],29 µM
same,MIC,Escherichia coli [1],8 µg/mL
same,MIC,Escherichia coli [2],> 32 µg/mL
same,MIC,Escherichia coli [3],> 32 µg/mL
same,MIC,Escherichia coli [4],> 32 µg/mL
same,MIC,Enterococcus faecalis,8 µg/mL
same,MIC,Enterococcus faecium,8 µg/mL
same,MIC,Staphylococcus aureus [5],8 µg/mL
same,MIC,Staphylococcus aureus [6],8 µg/mL
same,MIC,Staphylococcus aureus [7],8 µg/mL
same,MIC,Staphylococcus aureus [8],8 µg/mL
same,inhibition,Staphylococcus aureus [23],Dose-dependent effect
same,Activity,Staphylococcus aureus [24],inactive
same,Activity,Staphylococcus aureus [10],Active
same,Activity (fold of control),Staphylococcus aureus [25],> 10
same,Activity (fold of control),Staphylococcus aureus [14],> 38
same,Activity (fold of control),Staphylococcus aureus [26],> 67
same,Activity (fold of control),Staphylococcus aureus [27],0.6
same,Activity (fold of control),Staphylococcus aureus [16],0.34
same,Activity (fold of control),Staphylococcus aureus [28],0.21
